Data set [1] relates to Human immunodeficiency virus 1. Description: Antiviral activity against HIV1 NL4.3 infected in MAGIC-5B cells after 48 hrs by beta-galactosidase reporter gene assay. The class given is functional, organism-based. Conditions: Human immunodeficiency virus 1, NL4.3, 48 h. The gist of the method: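 MAGIC-5B indicator cells (beta-galactosidase under the HIV-1 LTR), 8×10^4 per well, were exposed to these supernatants. After 48 h, ONPG hydrolysis was read in lysates and normalised to total protein.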

A short description of data set [2]: Cytotoxicity against human MAGIC-5B cells after 48 hrs by MTT assay. The data set is classed as cell-based. A general note: Tetrazolium assays rely on reduction of a dye to a coloured formazan, in cell work by metabolically active cells.
Data set [3] relates to Human immunodeficiency virus 1. Description: Antiviral activity against HIV1 NL4.3 infected in 293T cells assessed as aberrant core at 5 ug/ml after 2 days by electron microscopic analysis. The data set is classed as functional, organism-based.
For data set [4], the system named is Human immunodeficiency virus 1. The experiment in a line: Antiviral activity against HIV1 NL4.3 infected in 293T cells assessed as spherical core at 5 ug/ml after 2 days by electron microscopic analysis. The data set is classed as functional, organism-based.
The nature of data set [5]: Selectivity index, ratio of CC50 for human MAGIC-5B cells to IC50 for HIV1 NL4.3. The data set is classed as functional.
The test system of a further data set is 293T. Description: Inhibition of HIV1 NL4.3 CA-SP1 cleavage infected in 293T cells after 2 days by Western blot analysis. The class given is cell-based. Conditions: Human immunodeficiency virus 1.
Data set [6] deals with Human immunodeficiency virus 1. Description: Antiviral activity against HIV1 NL4.3 infected in 293T cells assessed as acentric core at 5 ug/ml after 2 days by electron microscopic analysis. The class given is functional, organism-based.
The subject of data set [7] is Human immunodeficiency virus. Description: Antiviral activity against HIV infected in H9 cells. The data set is classed as functional, organism-based. Conditions: Human immunodeficiency virus 1, H9.
A short description of data set [8]: Ratio of compound selectivity index to bevirimat selectivity index for HIV1 NL4.3 over human MAGIC-5B cells.
Data set [9] has as its system Human immunodeficiency virus 1. Description: Binding affinity to HIV1 NL4.3 CA-SP1 at 550 uM by chemical shift pertubation NMR analysis. The gist of the method: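 2D 1H-1H NOESY of CA-SP1-NC peptide (250 uM) with and without ligand (550 uM). pH 3.8 in H2O/TFE 70/30 (to prevent aggregation) with 1% DMSO-d6. Spectral width 5296.6 Hz, excitation-sculpting water suppression, 250 ms NOE mixing time. Chemical-shift perturbation of the wild-type junction plotted per residue.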

Active and inactive are the calls of the source. The rule behind the calls is not given here. Some results are limits rather than exact numbers.

For orientation: IC50 means the concentration that inhibits the measured activity by half. Usually CC50 stands for the concentration at which the toxic effect on the cells reaches its halfway point. Higher therefore signals better tolerance by the cells. `C=C(C)[C@@H]1CC[C@]2(C(=O)NCC(=O)O)CC[C@]3(C)[C@H](CC[C@@H]4[C@@]5(C)CC[C@H](OC(=O)CC(C)(C)C(=O)O)C(C)(C)[C@@H]5CC[C@]43C)[C@@H]12` registered an IC50 in data set [1] of 160 nM. The 50% cytotoxic concentration (CC50) at 48 h in [2] is 49.5 µM. For the same molecule, the outcome in [3], in data set [4] and in data set [6] was Active. Besides, in data set [5], the “Ratio CC50/IC50” value amounted to 309.37. The inhibition entry in the data set on 293T was “Active”.

Regarding `C=C(C)[C@@H]1CC[C@]2(C(=O)N[C@@H](CCCCNC(=O)OC(C)(C)C)C(=O)O)CC[C@]3(C)[C@H](CC[C@@H]4[C@@]5(C)CC[C@H](OC(=O)CC(C)(C)C(=O)O)C(C)(C)[C@@H]5CC[C@]43C)[C@@H]12`, the IC50 in data set [1] is 170 nM. Besides, it took 33.9 µM to reach half-maximal cytotoxicity in [2] (CC50 at 48 h). Also, the result in [3], in data set [4] and in data set [6] was Active. Moreover, the “Ratio CC50/IC50” value in data set [5] worked out at 199.41. In addition, the inhibition result in the data set with 293T is “Active”.

A word on the EC50: it is the concentration giving half of the maximal effect. Read a high EC50 as weaker potency. With `C=C(C)[C@@H]1CC[C@]2(C(=O)O)CC[C@]3(C)[C@H](CC[C@@H]4[C@@]5(C)CC[C@H](OC(=O)CC(C)(C)C(=O)O)C(C)(C)[C@@H]5CC[C@]43C)[C@@H]12` [BEVIRIMAT], the result in data set [3], in data set [4] and in data set [6] was Active. In data set [7], this molecule showed a concentration giving a half-maximal response (EC50) of more than 0.35 nM. The inhibition entry in the data set on 293T is “Active”.

On to `C=C(C)[C@@H]1CC[C@]2(C(=O)N[C@@H](CCCCN)C(=O)O)CC[C@]3(C)[C@H](CC[C@@H]4[C@@]5(C)CC[C@H](OC(=O)CC(C)(C)C(=O)O)C(C)(C)[C@@H]5CC[C@]43C)[C@@H]12`, for which, in data set [1], half-maximal inhibition (IC50) required 4330 nM. In addition, in data set [2], half-maximal cytotoxicity (CC50 at 48 h) was put at 48.7 µM. Also, the result in data set [3], in data set [4] and in [6] was inactive. Further, the “Ratio CC50/IC50” value in [5] is on record as 11.24. The inhibition result in the data set on 293T is “inactive”.

Take `C=C(C)[C@@H]1CC[C@]2(C(=O)NCCN)CC[C@]3(C)[C@H](CC[C@@H]4[C@@]5(C)CC[C@H](OC(=O)CC(C)(C)C(=O)O)C(C)(C)[C@@H]5CC[C@]43C)[C@@H]12`: the IC50 in data set [1] came to 16 nM. For the same molecule, in [2], the CC50 at 48 h is 33.9 µM. In addition, the outcome in [3], in data set [4], in [6] and in data set [9] was Active. Moreover, the Ratio in data set [8] was found to be 2. Further, the “Ratio CC50/IC50” value in data set [5] is 2118.75. Besides, the inhibition entry with 293T is “Active”.

The molecule `C=C(C)[C@@H]1CC[C@]2(C(=O)O)CC[C@]3(C)[C@H](CC[C@@H]4[C@@]5(C)CC[C@H](O)C(C)(C)[C@@H]5CC[C@]43C)[C@@H]12` [BETULINIC ACID] registered an IC50 in [1] of 5320 nM. This molecule registered a 50% cytotoxic concentration (CC50) at 48 h in data set [2] of 4.52 µM. For the same molecule, the result in data set [3], in data set [4] and in [6] was inactive. Also, the “Ratio CC50/IC50” value in data set [5] is listed as 0.85. Besides, the inhibition entry with 293T is “inactive”.

With `C=C(C)[C@@H]1CC[C@]2(C(=O)NCCC(=O)O)CC[C@]3(C)[C@H](CC[C@@H]4[C@@]5(C)CC[C@H](OC(=O)CC(C)(C)C(=O)O)C(C)(C)[C@@H]5CC[C@]43C)[C@@H]12`, in [1], the concentration for half-maximal inhibition (IC50) is 118 nM. Further, the midpoint of cytotoxicity in [2], the CC50 at 48 h, lay at 48.5 µM. For the same molecule, the result in data set [3], in data set [4] and in [6] was Active. Moreover, the “Ratio CC50/IC50” value in [5] was determined as 411.01. The inhibition result with 293T is “Active”.

For the origin of these results see ChEMBL document CHEMBL2331496 (Eur J Med Chem, 2013).
